ChEMBL document CHEMBL1154352, “Toll-like receptor 7 selective synthetic oligoribonucleotide agonists: synthesis and structure-activity relationship studies” (J Med Chem, 2009)
Active and inactive are the calls of the source. The calls are words filed in the database; no cut-off is given here.

Experiments:
[1] = Metabolic stability in human serum assessed as full length product remaining after 10 mins by HPLC; type: ADME, cell-free; settings: read-out: Stability
How it was run: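 About 0.5 A260 units compound in 1% human serum in PBS, 37 °C; aliquot taken at 10 min, analysed by anion-exchange HPLC for percent intact full-length product.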

[2] = target: T1, Toll-like receptor 7 (Homo sapiens) (UniProt Q9NYK1); experiment: Activation of human TLR7 expressed in HEK293XL assessed as fold induction of NF-kappaB activity at 50 ug/ml after 18 hrs by reporter gene assay relative to control
T1 sequence (whole entry): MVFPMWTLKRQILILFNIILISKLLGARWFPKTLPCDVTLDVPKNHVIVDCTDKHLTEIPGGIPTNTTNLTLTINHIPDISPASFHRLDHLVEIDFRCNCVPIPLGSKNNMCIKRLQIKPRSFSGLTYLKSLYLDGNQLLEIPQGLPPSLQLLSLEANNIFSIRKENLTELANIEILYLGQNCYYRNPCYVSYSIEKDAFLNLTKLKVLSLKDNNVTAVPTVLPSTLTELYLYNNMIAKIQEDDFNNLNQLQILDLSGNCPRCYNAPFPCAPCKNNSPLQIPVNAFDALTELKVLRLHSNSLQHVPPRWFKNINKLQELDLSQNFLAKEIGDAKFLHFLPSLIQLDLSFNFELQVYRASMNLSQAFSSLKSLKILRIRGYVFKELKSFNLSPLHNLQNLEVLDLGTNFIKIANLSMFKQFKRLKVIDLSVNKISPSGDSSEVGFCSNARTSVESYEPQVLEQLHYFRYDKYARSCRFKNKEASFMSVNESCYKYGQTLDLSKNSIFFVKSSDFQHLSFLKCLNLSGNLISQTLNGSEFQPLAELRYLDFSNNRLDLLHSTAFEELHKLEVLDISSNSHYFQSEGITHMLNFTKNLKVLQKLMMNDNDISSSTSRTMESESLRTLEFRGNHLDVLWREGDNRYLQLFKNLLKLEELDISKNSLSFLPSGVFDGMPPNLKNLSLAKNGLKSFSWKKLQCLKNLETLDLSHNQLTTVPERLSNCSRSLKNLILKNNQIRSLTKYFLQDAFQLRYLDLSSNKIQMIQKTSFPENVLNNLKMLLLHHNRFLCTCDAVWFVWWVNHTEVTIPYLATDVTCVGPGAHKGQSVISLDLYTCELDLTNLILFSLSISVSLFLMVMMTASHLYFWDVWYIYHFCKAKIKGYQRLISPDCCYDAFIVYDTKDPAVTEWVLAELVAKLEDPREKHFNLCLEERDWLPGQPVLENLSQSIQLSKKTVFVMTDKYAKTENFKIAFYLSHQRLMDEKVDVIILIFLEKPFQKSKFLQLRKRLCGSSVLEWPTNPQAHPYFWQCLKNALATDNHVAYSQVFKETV
How it was run: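 HEK293 cells stably expressing human TLR7 or TLR8, transiently transfected with SEAP reporter plasmid; medium replaced, SIMRA compounds added, 18 h incubation. Supernatant SEAP measured by QuantiBlue; expressed as fold increase in NF-κB activity over PBS control. Tabulated data at 50 μg/mL, representative of three independent experiments.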

[3] = species: Homo sapiens; experiment: Ratio of human TLR7 activity to human TLR8 activity
How it was run: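 TLR7/TLR8 ratio computed from fold NF-κB (SEAP reporter) activation in HEK293 cells stably expressing human TLR7 versus TLR8, compounds at 50 μg/mL, 18 h exposure; representative of three independent experiments.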

[4] = target: Toll-like receptor 3 (Homo sapiens) (UniProt O15455); experiment: Activation of human TLR3 expressed in HEK293 assessed as induction of NF-kappaB activity reporter gene assay; type: cell-based
[5] = species: Homo sapiens; experiment: Immunostimulatory activity in human pDC assessed as induction of IFNalpha at 100 ug/ml after 24 hrs; type: functional
How it was run: (§1)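 Human pDCs plated at 1 × 10^6 cells/mL; compounds in PBS added, 37 °C for 24 h; supernatant cytokines/chemokines by human Luminex multiplex kit.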

[6] = test system: PBMC; experiment: Immunomodulatory activity in human PBMC assessed as induction of IL12 at 50 ug/ml after 24 hrs; type: functional, cell-based
How it was run: (§2)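 Human PBMCs plated at 5 × 10^6 cells/mL; compounds dissolved in PBS added at various concentrations, 37 °C for 24 h. Supernatant cytokines/chemokines quantified with human Luminex multiplex kit.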

[7] = test system: PBMC; experiment: Immunomodulatory activity in human PBMC assessed as induction of TNFalpha at 50 ug/ml after 24 hrs; type: functional, cell-based; how it was run: as §2
[8] = test system: PBMC; experiment: Immunomodulatory activity in human PBMC assessed as induction of IFNalpha at 50 ug/ml after 24 hrs; type: functional, cell-based; how it was run: as §2
[9] = test system: PBMC; experiment: Immunomodulatory activity in human PBMC assessed as induction of MIP1alpha at 50 ug/ml after 24 hrs; type: functional, cell-based; how it was run: as §2
[10] = test system: PBMC; experiment: Immunomodulatory activity in human PBMC assessed as induction of MIP1beta at 50 ug/ml after 24 hrs; type: functional, cell-based; how it was run: as §2
[11] = test system: PBMC; experiment: Immunomodulatory activity in human PBMC assessed as induction of IP10 at 50 ug/ml after 24 hrs; type: functional, cell-based; how it was run: as §2
[12] = test system: PBMC; experiment: Immunomodulatory activity in human PBMC assessed as induction of MCP1 at 50 ug/ml after 24 hrs; type: functional, cell-based; how it was run: as §2
[13] = test system: PBMC; experiment: Immunomodulatory activity in human PBMC assessed as induction of IL6 at 50 ug/ml after 24 hrs; type: functional, cell-based; how it was run: as §2
[14] = test system: PBMC; experiment: Immunomodulatory activity in human PBMC assessed as induction of IL1-beta at 50 ug/ml after 24 hrs; type: functional, cell-based; how it was run: as §2
[15] = species: Homo sapiens; experiment: Immunostimulatory activity in human pDC assessed as induction of IP10 at 100 ug/ml after 24 hrs; type: functional; how it was run: as §1
[16] = species: Homo sapiens; experiment: Immunostimulatory activity in human pDC assessed as induction of IL6 at 100 ug/ml after 24 hrs; type: functional; how it was run: as §1
[17] = species: Homo sapiens; experiment: Immunostimulatory activity in human mDC assessed as induction of IFNalpha at 100 ug/ml after 24 hrs; type: functional
How it was run: (§3)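 Human mDCs isolated from PBMCs by CD19+ B-cell depletion then BDCA1 positive selection; plated at 1 × 10^6 cells/mL, compounds in PBS, 37 °C for 24 h; supernatant cytokines by human Luminex multiplex. Representative of four independent experiments.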

[18] = species: Homo sapiens; experiment: Immunostimulatory activity in human mDC assessed as induction of IP10 at 100 ug/ml after 24 hrs; type: functional; how it was run: as §3
[19] = species: Homo sapiens; experiment: Immunostimulatory activity in human mDC assessed as induction of IL12 at 100 ug/ml after 24 hrs; type: functional; how it was run: as §3
[20] = species: Homo sapiens; experiment: Immunostimulatory activity in human mDC assessed as induction of IL6 at 100 ug/ml after 24 hrs; type: functional; how it was run: as §3
[21] = species: Homo sapiens; experiment: Immunostimulatory activity in human mDC assessed as induction of TNFalpha at 100 ug/ml after 24 hrs; type: functional; how it was run: as §3
[22] = test system: Mus musculus; experiment: Immunomodulatory activity in C57BL/6 mouse assessed as induction of IL12 release at 25 mg/kg, sc after 2 hrs by ELISA; type: functional, organism-based; design: dose 25 mg/kg
How it was run: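 Female C57BL/6 wild-type mice, 5–8 weeks old, n=3; compounds given subcutaneously at 10 or 25 mg/kg. Retro-orbital blood at 2 h; serum cytokines by mouse Luminex multiplex or IL-12 ELISA.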

Chain of Toll-like receptor 3 (Homo sapiens) (O15455 whole entry): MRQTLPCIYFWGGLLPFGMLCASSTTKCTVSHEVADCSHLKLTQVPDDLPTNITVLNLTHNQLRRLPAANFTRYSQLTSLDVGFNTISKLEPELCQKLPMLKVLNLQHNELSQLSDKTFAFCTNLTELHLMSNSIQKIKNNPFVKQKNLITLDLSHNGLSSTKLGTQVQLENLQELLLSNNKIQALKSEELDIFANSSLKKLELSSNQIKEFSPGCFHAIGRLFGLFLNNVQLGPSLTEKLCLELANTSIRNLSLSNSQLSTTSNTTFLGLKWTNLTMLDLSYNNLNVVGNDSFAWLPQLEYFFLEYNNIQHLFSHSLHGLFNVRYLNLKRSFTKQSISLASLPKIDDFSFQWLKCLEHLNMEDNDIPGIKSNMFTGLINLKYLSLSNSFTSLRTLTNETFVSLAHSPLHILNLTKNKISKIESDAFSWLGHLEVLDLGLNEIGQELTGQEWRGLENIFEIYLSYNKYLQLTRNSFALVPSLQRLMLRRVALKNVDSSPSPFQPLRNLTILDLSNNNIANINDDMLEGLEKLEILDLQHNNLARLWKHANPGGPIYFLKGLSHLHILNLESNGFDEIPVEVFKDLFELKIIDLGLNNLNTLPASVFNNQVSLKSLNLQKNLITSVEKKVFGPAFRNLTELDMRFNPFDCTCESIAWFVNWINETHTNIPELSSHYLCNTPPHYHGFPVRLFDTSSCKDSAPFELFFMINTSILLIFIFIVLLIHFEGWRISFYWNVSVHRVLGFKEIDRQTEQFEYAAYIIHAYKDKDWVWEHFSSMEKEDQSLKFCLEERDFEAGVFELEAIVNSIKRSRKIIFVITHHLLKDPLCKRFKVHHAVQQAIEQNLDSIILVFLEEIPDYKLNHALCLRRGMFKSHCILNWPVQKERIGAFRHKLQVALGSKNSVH

SMILES | remaining at 10 min [1] | fold change (FC) [2] | Ratio [3] | Activity [4] | Activity [5] | Activity [6] | Activity [7] | Activity [8] | Activity [9] | Activity [10] | Activity [11] | Activity [12] | Activity [13] | Activity [14] | Activity [15] | Activity [16] | Activity [17] | Activity [18] | Activity [19] | Activity [20] | also measured
Nc1ccn([C@@H]2O[C@H](COP(=O)(S)O[C@H]3[C@@H](O)[C@H](n4cnc5c(N)ncnc54)O[C@@H]3COP(=O)(S)O[C@H]3[C@@H](O)[C@H](n4ccc5c(=O)[nH]c(N)nc54)O[C@@H]3COP(=O)(S)O[C@H]3[C@@H](O)[C@H](n4ccc(=O)[nH]c4=O)O[C@@H]3COP(=O)(S)O[C@H]3[C@@H](O)[C@H](n4ccc5c(=O)[nH]c(N)nc54)O[C@@H]3COP(=O)(S)O[C@H]3[C@@H](O)[C@H](n4cnc5c(N)ncnc54)O[C@@H]3COP(=O)(S)O[C@H]3[C@@H](O)[C@H](n4cnc5c(N)ncnc54)O[C@@H]3CO)[C@@H](OP(=O)(S)OC[C@H]3O[C@@H](n4ccc5c(=O)[nH]c(N)nc54)[C@H](O)[C@@H]3OP(=O)(S)OC[C@H]3O[C@@H](n4cnc5c(N)ncnc54)[C@H](O)[C@@H]3OP(=O)(S)OC[C@H]3O[C@@H](n4ccc(=O)[nH]c4=O)[C@H](O)[C@@H]3OP(=O)(S)OC[C@H]3O[C@@H](n4ccc(=O)[nH]c4=O)[C@H](O)[C@@H]3OP(=O)(S)OCC(O)COP(=O)(S)O[C@H]3[C@@H](O)[C@H](n4ccc(=O)[nH]c4=O)O[C@@H]3COP(=O)(S)O[C@H]3[C@@H](O)[C@H](n4ccc(=O)[nH]c4=O)O[C@@H]3COP(=O)(S)O[C@H]3[C@@H](O)[C@H](n4cnc5c(N)ncnc54)O[C@@H]3COP(=O)(S)O[C@H]3[C@@H](O)[C@H](n4ccc5c(=O)[nH]c(N)nc54)O[C@@H]3COP(=O)(S)O[C@H]3[C@@H](O)[C@H](n4ccc(N)nc4=O)O[C@@H]3COP(=O)(S)O[C@H]3[C@@H](O)[C@H](n4cnc5c(N)ncnc54)O[C@@H]3COP(=O)(S)O[C@H]3[C@@H](O)[C@H](n4ccc5c(=O)[nH]c(N)nc54)O[C@@H]3COP(=O)(S)O[C@H]3[C@@H](O)[C@H](n4ccc(=O)[nH]c4=O)O[C@@H]3COP(=O)(S)O[C@H]3[C@@H](O)[C@H](n4ccc5c(=O)[nH]c(N)nc54)O[C@@H]3COP(=O)(S)O[C@H]3[C@@H](O)[C@H](n4cnc5c(N)ncnc54)O[C@@H]3COP(=O)(S)O[C@H]3[C@@H](O)[C@H](n4cnc5c(N)ncnc54)O[C@@H]3CO)[C@H]2O)c(=O)n1 (some centres undefined) | 90% | 17.5 | 21.9 | inactive | Active | 174 pg/mL | 18 pg/mL | 121 pg/mL | 3090 pg/mL | 6680 pg/mL | 55 pg/mL | 46700 pg/mL | 1900 pg/mL | 123 pg/mL | Active | Active | Active | Active | Active | Active | Activity [21]: Active; Activity [22]: Active
Nc1ccn([C@@H]2O[C@H](CO[C@H]3[C@@H](O)[C@H](n4cnc5c(N)ncnc54)O[C@@H]3COP(=O)(S)O[C@H]3[C@@H](O)[C@H](n4ccc5c(=O)[nH]c(N)nc54)O[C@@H]3COP(=O)(S)O[C@H]3[C@@H](O)[C@H](n4ccc(=O)[nH]c4=O)O[C@@H]3COP(=O)(S)O[C@H]3[C@@H](O)[C@H](n4cnc5c(N)ncnc54)O[C@@H]3COP(=O)(S)O[C@H]3[C@@H](O)[C@H](n4ccc5c(=O)[nH]c(N)nc54)O[C@@H]3COP(=O)(S)O[C@H]3[C@@H](O)[C@H](n4ccc(=O)[nH]c4=O)O[C@@H]3CO)[C@@H](OP(=O)(S)OC[C@H]3O[C@@H](n4ccc5c(=O)[nH]c(N)nc54)[C@H](O)[C@@H]3OP(=O)(S)OC[C@H]3O[C@@H](n4cnc5c(N)ncnc54)[C@H](O)[C@@H]3OP(=O)(S)OC[C@H]3O[C@@H](n4ccc(=O)[nH]c4=O)[C@H](O)[C@@H]3OP(=O)(S)OC[C@H]3O[C@@H](n4ccc(=O)[nH]c4=O)[C@H](O)[C@@H]3OP(=O)(S)OCC(O)COP(=O)(S)O[C@H]3[C@@H](O)[C@H](n4ccc(=O)[nH]c4=O)O[C@@H]3COP(=O)(S)O[C@H]3[C@@H](O)[C@H](n4ccc(=O)[nH]c4=O)O[C@@H]3COP(=O)(S)O[C@H]3[C@@H](O)[C@H](n4cnc5c(N)ncnc54)O[C@@H]3COP(=O)(S)O[C@H]3[C@@H](O)[C@H](n4ccc5c(=O)[nH]c(N)nc54)O[C@@H]3COP(=O)(S)O[C@H]3[C@@H](O)[C@H](n4ccc(N)nc4=O)O[C@@H]3CO[C@H]3[C@@H](O)[C@H](n4cnc5c(N)ncnc54)O[C@@H]3COP(=O)(S)O[C@H]3[C@@H](O)[C@H](n4ccc5c(=O)[nH]c(N)nc54)O[C@@H]3COP(=O)(S)O[C@H]3[C@@H](O)[C@H](n4ccc(=O)[nH]c4=O)O[C@@H]3COP(=O)(S)O[C@H]3[C@@H](O)[C@H](n4cnc5c(N)ncnc54)O[C@@H]3COP(=O)(S)O[C@H]3[C@@H](O)[C@H](n4ccc5c(=O)[nH]c(N)nc54)O[C@@H]3COP(=O)(S)O[C@H]3[C@@H](O)[C@H](n4ccc(=O)[nH]c4=O)O[C@@H]3CO)[C@H]2O)c(=O)n1 (some centres undefined) | 84% | 17.5 | 10.9 | inactive | Active | 434 pg/mL | 68 pg/mL | 131 pg/mL | 5790 pg/mL | 9960 pg/mL | 155 pg/mL | 56000 pg/mL | 2760 pg/mL | 306 pg/mL | Active | Active | Active | Active | Active | Active | Activity [21]: Active; Activity [22]: Active
